Measurements from different studies.
Each line is one published result; the experiments were not run side by side.
Cell line: A549
Observed: cell growth or viability

Compound	method	tested at	time	measurement	value
COc1cccc(NC(=O)CN2C(=O)/C(=C/C3CC3)SC2=S)c1	MTT	10 µM		inhibition	17.2%
CC(C)=CCC[C@](C)(O)[C@H]1CC[C@]2(C)[C@@H]1[C@H](O)C[C@@H]1[C@@]3(C)CC[C@H](O[C@@H]4O[C@H](CO)[C@@H](O)[C@H](O)[C@H]4O[C@@H]4O[C@H](CO)[C@@H](O)[C@H](O)[C@H]4O)C(C)(C)[C@@H]3CC[C@]12C	MTT		72 h	IC80	> 100 µM
COc1ccc2c(c1)C(=NNc1ncnc3cc(OC)c(OC)cc13)C(=O)N2		10 µM		inhibition	-10.4%
COc1cccc2c1C(=O)c1c(O)c3c(c(O)c1C2=O)C[C@@](O)(C(=O)CO)C[C@@H]3O[C@H]1C[C@H](N)[C@H](O)[C@H](C)O1	MTT		72 h	GI50	5.66 µM
CN1C[C@H](C(=O)N[C@]2(C)O[C@@]3(O)[C@@H]4CCCN4C(=O)[C@H](Cc4ccccc4)N3C2=O)C[C@@H]2c3cccc4[nH]cc(c34)C[C@H]21	MTT		72 h	EC50	43 µM
COC(=O)C1=C(C)NC(C)=C(C(=O)OCCN(C)Cc2ccccc2)C1c1cccc([N+](=O)[O-])c1 (stereo not shown)	CCK-8	100 µM	72 h	viability	< 50%
COC(C)(C)CCC[C@](C)(O)[C@H]1CC[C@]2(C)[C@@H]1[C@H](O)C[C@@H]1[C@@]3(C)CC[C@H](O)C(C)(C)[C@@H]3CC[C@]12C	MTT		72 h	IC20	0.66 µM
O=C(CN1C(=O)/C(=C/c2cccc(Cl)c2)SC1=S)Nc1ccccc1	MTT	10 µM		inhibition	25.9%
COc1ccc(CCNCC(O)COc2cccc(C)c2)cc1OC (stereo not shown)	CCK-8	100 µM	72 h	viability	< 50%
O=C(CN1C(=O)/C(=C/c2ccc(C(F)(F)F)cc2)SC1=S)Nc1ccccc1	MTT	10 µM		inhibition	27.8%
C=C(c1ccc(C(=O)O)cc1)c1cc2c(cc1C)C(C)(C)CCC2(C)C	MTT		72 h	EC50	58 µM
COc1ccc2c(c1)C(=NNc1nc(-c3ccc(OC)c(OC)c3)nc3ccccc13)C(=O)N2		30 µM		inhibition	17%
CC/C(=C(\c1ccccc1)c1ccc(OCCN(C)C)cc1)c1ccccc1	ATP luminescence		72 h	EC90	26.1 µM
O=C(CN1C(=O)/C(=C/c2ccc(Cl)cc2Cl)SC1=S)Nc1ccccc1	MTT	10 µM		inhibition	4.43%
CCn1cc(C(=O)O)c(=O)c2cc(F)c(N3CCNCC3)cc21	SRB		48 h	GI50	> 80 µg/mL
CCN(CC)CCNC(=O)c1c(C)[nH]c(/C=C2\C(=O)Nc3ccc(F)cc32)c1C		30 µM		inhibition	85.7%
O=C(CN1C(=O)/C(=C/c2ccc(F)cc2)SC1=S)Nc1ccccc1	MTT	10 µM		inhibition	27.6%
O=C1Nc2ccccc2C1=NNc1nnc(Cc2ccccc2)c2ccccc12		30 µM		inhibition	81.1%
O=C(CN1C(=O)/C(=C/c2ccco2)SC1=S)Nc1ccccc1	MTT	10 µM		inhibition	39.5%
